Measurements published in ChEMBL document CHEMBL3525900, “Pharmacokinetics, distribution, and metabolism of [14C]sunitinib in rats, monkeys, and humans” (Drug Metab Dispos, 2012).

Tests used:
[1] = Drug concentration in female albino rat uterus assessed as radioactivity per gram of tissue at 20 mg/kg administered as single dose via gastric gavage measured after 6 hrs by autoradiographic analysis; format: ADME, organism-based; set-up: dose 20 mg/kg, dosed compound name [14C]Sunitinib; conditions: in vivo, po
[2] = Drug concentration in female albino rat eye assessed as radioactivity per gram of tissue at 20 mg/kg administered as single dose via gastric gavage measured after 24 hrs by autoradiographic analysis; format: ADME, organism-based; set-up: dose 20 mg/kg, dosed compound name [14C]Sunitinib; conditions: in vivo, po
Method in brief: (§1)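 Sprague Dawley albino rats, ca 7-8 weeks old, dosed once by gastric gavage with [14C]sunitinib L-malate (15 mg freebase/kg, 100 µCi/kg). One male and one female killed by CO2 at 3, 6, 24, 72 and 168 h. Carcasses frozen in solid CO2/hexane, embedded and cut into 30 µm sagittal sections, then freeze-dried. Radioactivity quantified by whole-body autoradiography against standards by regression, background subtracted.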

Liver [3] = experiment: Drug concentration in male Lister Hooded pigmented rat liver assessed as radioactivity per gram of tissue at 20 mg/kg administered as single dose via gastric gavage measured after 72 hrs by autoradiographic analysis; format: ADME, organism-based; set-up: dose 20 mg/kg, dosed compound name [14C]Sunitinib; conditions: in vivo, po
[4] = Drug concentration in female albino rat brown fat assessed as radioactivity per gram of tissue at 20 mg/kg administered as single dose via gastric gavage measured after 3 hrs by autoradiographic analysis; format: ADME, organism-based, Brown adipose tissue; set-up: dose 20 mg/kg, dosed compound name [14C]Sunitinib; conditions: in vivo, po
Method in brief: (§2)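 Sprague Dawley (albino) and Lister Hooded (pigmented) rats, ca 7-8 weeks old, 179-310 g, acclimated 7 days. Single gavage dose of [14C]sunitinib L-malate (15 mg freebase/kg, 100 µCi/kg). One male and one female killed by CO2 per time point: albino at 3, 6, 24, 72, 168 h; pigmented at 24, 72, 168, 336 h. Carcasses frozen in solid CO2/hexane, 30 µm sagittal sections freeze-dried. Tissue radioactivity read by quantitative whole-body autoradiography against regression of standards, mean background subtracted.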

Cynomolgus monkey = experiment: Drug recovery in cage residue of male cynomolgus monkey at 6 mg/kg, po administered as single dose during 0 to 336 hrs by liquid scintillation counting; format: ADME, organism-based, Macaca fascicularis; set-up: dose 6 mg/kg, dosed compound name [14C]Sunitinib, route oral; conditions: in vivo
Spinal cord = experiment: Drug concentration in female albino rat spinal cord assessed as radioactivity per gram of tissue at 20 mg/kg administered as single dose via gastric gavage measured after 24 hrs by autoradiographic analysis; format: ADME, organism-based; set-up: dose 20 mg/kg, dosed compound name [14C]Sunitinib; conditions: in vivo, po
[5] = Drug recovery in urine of human at 50 mg, po administered as single dose during 0 to 504 hrs by liquid scintillation counting; format: ADME, organism-based; set-up: dosed compound name [14C]Sunitinib; conditions: in vivo
Rattus norvegicus [6] = experiment: Drug recovery in cage residue of female Sprague-Dawley rat at 15 mg/kg, po administered as single dose during 0 to 72 hrs by liquid scintillation counting; format: ADME, organism-based; set-up: dose 15 mg/kg, dosed compound name [14C]Sunitinib, route oral; conditions: in vivo
Liver [7] = experiment: Drug concentration in female albino rat liver assessed as radioactivity per gram of tissue at 20 mg/kg administered as single dose via gastric gavage measured after 72 hrs by autoradiographic analysis; format: ADME, organism-based; set-up: dose 20 mg/kg, dosed compound name [14C]Sunitinib; conditions: in vivo, po; method in brief: as §1
Small intestine = experiment: Drug concentration in male albino rat small intestine assessed as radioactivity per gram of tissue at 20 mg/kg administered as single dose via gastric gavage measured after 72 hrs by autoradiographic analysis; format: ADME, organism-based; set-up: dose 20 mg/kg, dosed compound name [14C]Sunitinib; conditions: in vivo, po
[8] = Drug recovery in urine of female cynomolgus monkey at 6 mg/kg, po administered as single dose during 0 to 336 hrs by liquid scintillation counting; format: ADME, organism-based, Macaca fascicularis; set-up: dose 6 mg/kg, dosed compound name [14C]Sunitinib, route oral; conditions: in vivo
Brain = experiment: Drug concentration in female albino rat brain assessed as radioactivity per gram of tissue at 20 mg/kg administered as single dose via gastric gavage measured after 24 hrs by autoradiographic analysis; format: ADME, organism-based; set-up: dose 20 mg/kg, dosed compound name [14C]Sunitinib; conditions: in vivo, po
Method in brief: (§3)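 Sprague Dawley (albino) rats, ca 7-8 weeks old, received a single gastric-gavage dose of [14C]sunitinib L-malate at 20 mg/kg (15 mg freebase/kg, 100 µCi/kg). One animal per sex killed by CO2 at 3, 6, 24, 72 and 168 h, then frozen in CO2/hexane. 30 µm sagittal sections were cut and freeze-dried. Radioactivity per gram quantified by whole-body autoradiography using regression against standards. LOQ 0.04–0.06 µg freebase equiv/g.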

Liver [9] = experiment: Drug concentration in female albino rat liver assessed as radioactivity per gram of tissue at 20 mg/kg administered as single dose via gastric gavage measured after 3 hrs by autoradiographic analysis; format: ADME, organism-based; set-up: dose 20 mg/kg, dosed compound name [14C]Sunitinib; conditions: in vivo, po; method in brief: as §1
[10] = Drug concentration in male albino rat skeletal muscle assessed as radioactivity per gram of tissue at 20 mg/kg administered as single dose via gastric gavage measured after 6 hrs by autoradiographic analysis; format: ADME, organism-based; set-up: dose 20 mg/kg, dosed compound name [14C]Sunitinib; conditions: in vivo, po
Pancreas = experiment: Drug concentration in female albino rat pancreas assessed as radioactivity per gram of tissue at 20 mg/kg administered as single dose via gastric gavage measured after 3 hrs by autoradiographic analysis; format: ADME, organism-based; set-up: dose 20 mg/kg, dosed compound name [14C]Sunitinib; conditions: in vivo, po; method in brief: as §1
[11] = Drug concentration in female albino rat bone marrow assessed as radioactivity per gram of tissue at 20 mg/kg administered as single dose via gastric gavage measured after 3 hrs by autoradiographic analysis; format: ADME, organism-based; set-up: dose 20 mg/kg, dosed compound name [14C]Sunitinib; conditions: in vivo, po; method in brief: as §2
Spleen = experiment: Drug concentration in male albino rat spleen assessed as radioactivity per gram of tissue at 20 mg/kg administered as single dose via gastric gavage measured after 3 hrs by autoradiographic analysis; format: ADME, organism-based; set-up: dose 20 mg/kg, dosed compound name [14C]Sunitinib; conditions: in vivo, po
[12] = Drug concentration in female Lister Hooded pigmented rat eye assessed as radioactivity per gram of tissue at 20 mg/kg administered as single dose via gastric gavage measured after 336 hrs by autoradiographic analysis; format: ADME, organism-based; set-up: dose 20 mg/kg, dosed compound name [14C]Sunitinib; conditions: in vivo, po
Method in brief: (§4)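 Lister Hooded (pigmented) rats, ca 7-8 weeks old, acclimated 7 days, given [14C]sunitinib L-malate by gastric gavage at 20 mg/kg (15 mg freebase/kg, 100 µCi/kg). One male and one female killed by CO2 at 24, 72, 168 and 336 h. Carcasses frozen in solid CO2/hexane and embedded in frozen cellulose. 30 µm sagittal cryosections were freeze-dried. Tissue radioactivity measured by quantitative whole-body autoradiography against calibration standards, with background subtracted.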

[13] = Drug concentration in female Lister Hooded pigmented rat preputial gland assessed as radioactivity per gram of tissue at 20 mg/kg administered as single dose via gastric gavage measured after 24 hrs by autoradiographic analysis; format: ADME, organism-based; set-up: dose 20 mg/kg, dosed compound name [14C]Sunitinib; conditions: in vivo, po; method in brief: as §4
Large intestine = experiment: Drug concentration in female albino rat large intestine assessed as radioactivity per gram of tissue at 20 mg/kg administered as single dose via gastric gavage measured after 72 hrs by autoradiographic analysis; format: ADME, organism-based; set-up: dose 20 mg/kg, dosed compound name [14C]Sunitinib; conditions: in vivo, po; method in brief: as §1
Heart = experiment: Drug concentration in female albino rat heart assessed as radioactivity per gram of tissue at 20 mg/kg administered as single dose via gastric gavage measured after 3 hrs by autoradiographic analysis; format: ADME, organism-based; set-up: dose 20 mg/kg, dosed compound name [14C]Sunitinib; conditions: in vivo, po; method in brief: as §1
[14] = Drug concentration in male Lister Hooded pigmented rat bone marrow assessed as radioactivity per gram of tissue at 20 mg/kg administered as single dose via gastric gavage measured after 168 hrs by autoradiographic analysis; format: ADME, organism-based; set-up: dose 20 mg/kg, dosed compound name [14C]Sunitinib; conditions: in vivo, po
Rattus norvegicus [15] = experiment: AUC (0 to infinity) as total radioactivity in male Sprague-Dawley rat plasma at 15 mg/kg, po administered as single dose by LC/MS/MS analysis; format: ADME, organism-based; set-up: time infinity, dose 15 mg/kg, dosed compound name [14C]Sunitinib, route oral; conditions: in vivo
Method in brief: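 Single dose of [14C]sunitinib L-malate as free base, 50 µCi/kg. IV dose was 5 mg/kg by tail vein in 5 females. Oral dose was 15 mg/kg by gavage in 3 females and 3 males. Total radioactivity was by scintillation counting. […] Cmax was read from raw data, t½ by log-linear regression, AUC by linear trapezoidal rule.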

Zone of skin = experiment: Drug concentration in female albino rat abdomen skin assessed as radioactivity per gram of tissue at 20 mg/kg administered as single dose via gastric gavage measured after 168 hrs by autoradiographic analysis; format: ADME, organism-based; set-up: dose 20 mg/kg, dosed compound name [14C]Sunitinib; conditions: in vivo, po; method in brief: as §3
Lung = experiment: Drug concentration in male albino rat lung assessed as radioactivity per gram of tissue at 20 mg/kg administered as single dose via gastric gavage measured after 24 hrs by autoradiographic analysis; format: ADME, organism-based; set-up: dose 20 mg/kg, dosed compound name [14C]Sunitinib; conditions: in vivo, po
Stomach = experiment: Drug concentration in female Lister Hooded pigmented rat stomach assessed as radioactivity per gram of tissue at 20 mg/kg administered as single dose via gastric gavage measured after 24 hrs by autoradiographic analysis; format: ADME, organism-based; set-up: dose 20 mg/kg, dosed compound name [14C]Sunitinib; conditions: in vivo, po; method in brief: as §4

Radiolabel recovery [1]: 6.63 ugequiv | Radiolabel recovery [2]: 0.43 ugequiv | Radiolabel recovery (Liver [3]): 0.22 ugequiv | Radiolabel recovery [4]: 10.63 ugequiv | Radiolabel recovery (Cynomolgus monkey): 1.9% | Radiolabel recovery (Spinal cord): 0.07 ugequiv | Radiolabel recovery [5]: 16% | Radiolabel recovery (Rattus norvegicus [6]): 2.2% | Radiolabel recovery (Liver [7]): 0.37 ugequiv | Radiolabel recovery (Small intestine): 0.15 ugequiv | Radiolabel recovery [8]: 6.1% | Radiolabel recovery (Brain): 0.07 ugequiv | Radiolabel recovery (Liver [9]): 19.89 ugequiv | Radiolabel recovery [10]: 2.3 ugequiv | Radiolabel recovery (Pancreas): 13.45 ugequiv | Radiolabel recovery [11]: 10.64 ugequiv | Radiolabel recovery (Spleen): 20.52 ugequiv | Radiolabel recovery [12]: 56.9 ugequiv | Radiolabel recovery [13]: 4.5 ugequiv | Radiolabel recovery (Large intestine): 0.09 ugequiv | Radiolabel recovery (Heart): 7.31 ugequiv | Radiolabel recovery [14]: 0.06 ugequiv | AUC (Rattus norvegicus [15]): 82039 ng.Eq.hr/ml | Radiolabel recovery (Zone of skin): 0.26 ugequiv | Radiolabel recovery (Lung): 0.87 ugequiv | Radiolabel recovery (Stomach): 0.64 ugequiv
Structure (SMILES): CCN(CC)CCNC(=O)c1c(C)[nH]c(/[14CH]=C2\C(=O)Nc3ccc(F)cc32)c1C.O=C(O)C[C@H](O)C(=O)O
